Experimental data reported in ChEMBL document CHEMBL4251659, “Anti-Influenza Triterpene Saponins from the Bark of Burkea africana” (J Nat Prod, 2018).

Tests used:
Influenza A virus = assay: Antiviral activity against Influenza A virus H1N1 A/Jena/8178/09 infected in MDCK cells assessed as inhibition of virus-induced cytopathic effect after 48 hrs; type: functional, organism-based
Method in brief: (§1)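 Run on 2-day-old confluent MDCK monolayers. Test concentrations reached a maximum of 100 μM for pure compounds and 100 μg/mL for extracts or fractions. Virus input gave complete CPE at 48 h post-infection, when inhibition was scored. Each concentration was tested twice. IC50 (50% inhibition of virus-induced CPE) is the mean of at least three experiments.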

Influenza A virus H3N2 = assay: Antiviral activity against Influenza A virus H3N2 A/Hong Kong/68 infected in MDCK cells assessed as inhibition of virus-induced cytopathic effect after 48 hrs; type: functional, organism-based; method in brief: as §1
[1] = Selectivity index, ratio of CC50 for MDCK cells to IC50 for Influenza A virus H3N2 A/Hong Kong/68 infected in MDCK cells; type: toxicity, cell-based; settings: dog, read-out: Ratio CC50/IC50
Method in brief: (§2)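 SI was calculated as CC50/IC50. CC50 was measured on 2-day-old confluent MDCK monolayers 72 h after sample addition, at a maximum of 100 μM for compounds or 100 μg/mL for extracts or fractions, with each concentration tested twice. IC50 came from the 48 h CPE inhibition assay. Both are means of at least three experiments.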

[2] = Selectivity index, ratio of CC50 for MDCK cells to IC50 for Influenza A virus H1N1 A/Jena/8178/09 infected in MDCK cells; type: toxicity, cell-based; settings: dog, read-out: Ratio CC50/IC50; method in brief: as §2

Row | Structure (SMILES) | IC50 (Influenza A virus) | IC50 (Influenza A virus H3N2) | selectivity ratio [1] | selectivity ratio [2]
1 | C=C(C)[C@@H]1CC[C@]2(C(=O)O)CC[C@]3(CO)[C@H](CC[C@@H]4[C@@]5(C)C[C@@H](O)[C@H](O[C@@H]6O[C@H](CO)[C@@H](O)[C@H](O)[C@H]6O[C@@H]6OC[C@@H](O)[C@H](O)[C@H]6O)C(C)(C)[C@@H]5CC[C@]43C)[C@@H]12 | Not Active | Not Active |  | 
2 | C=C(C)[C@@H]1CC[C@]2(C(=O)O)CC[C@]3(CO)[C@H](CC[C@@H]4[C@@]5(C)C[C@@H](O)[C@H](O[C@@H]6O[C@H](CO)[C@@H](O)[C@H](O)[C@H]6O[C@@H]6O[C@H](CO)[C@@H](O)[C@H](O)[C@H]6O)C(C)(C)[C@@H]5CC[C@]43C)[C@@H]12 |  | Not Active |  | 
3 | C=C(C)[C@@H]1CC[C@]2(C(=O)O)CC[C@]3(CO)[C@H](CC[C@@H]4[C@@]5(C)C[C@@H](O)[C@H](O)C(C)(C)[C@@H]5CC[C@]43C)[C@@H]12 |  | Not Active |  | 
4 | CC1(C)C[C@H]2C3=CC[C@@H]4[C@@]5(C)CC[C@H](O)C(C)(C)[C@@H]5CC[C@@]4(C)[C@]3(C)CC[C@@]2(C(=O)O)C[C@H]1OC(=O)/C=C/c1ccccc1 |  |  | > 11 | > 15
5 | C=C(C)[C@@H]1CC[C@]2(C(=O)O)CC[C@]3(C)[C@H](CC[C@@H]4[C@@]5(C)C[C@@H](O)[C@H](O[C@@H]6O[C@H](CO)[C@@H](O)[C@H](O)[C@H]6O[C@@H]6OC[C@@H](O)[C@H](O)[C@H]6O)C(C)(C)[C@@H]5CC[C@]43C)[C@@H]12 |  | Not Active |  | 
6 | C[C@H]1O[C@@H](O[C@H]2[C@H](O)[C@@H](O[C@@H]3OC[C@@H](O)[C@H](O)[C@H]3O)[C@H](O[C@H]3[C@H](O)C[C@]4(C)[C@H]5CC=C6[C@@H]7CC(C)(C)CC[C@]7(C(=O)O)CC[C@@]6(C)[C@]5(C)CC[C@H]4C3(C)C)O[C@@H]2CO)[C@@H](O)[C@@H](O)[C@@H]1O | Not Active |  |  | 
7 | C=C(C)[C@@H]1CC[C@]2(C(=O)O)CC[C@]3(C)[C@H](CC[C@@H]4[C@@]5(C)C[C@@H](O)[C@H](O)C(C)(C)[C@@H]5CC[C@]43C)[C@@H]12 [ALPHITOLIC ACID] | Not Active | Not Active |  | 
8 | CC1(C)C[C@H]2C3=CC[C@@H]4[C@@]5(C)C[C@@H](O)[C@H](O)C(C)(C)[C@@H]5CC[C@@]4(C)[C@]3(C)CC[C@@]2(C(=O)O)C[C@H]1OC(=O)/C=C/c1ccccc1 |  |  | > 9 | > 14
9 | CC1(C)CC[C@]2(C(=O)O)CC[C@]3(C)C(=CC[C@@H]4[C@@]5(C)C[C@@H](O)[C@H](O)C(C)(C)[C@@H]5CC[C@]43C)[C@@H]2C1 [MASLINIC ACID] | Not Active | Not Active |  | 
